Most compounds without a hit are left out; they make up all but 1.9% or so of the library.
UHRF1 MBD2 ctr – UHRF1 methyl-DNA binding inhibition; Q96T88; UHRF1 binding to methylated oligo, TR-FRET; inhibition, % at 4.4 µM; 0.75% of 370,000 active; in the data active = inhibition above about 21%;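 also: UHRF1 SRA domain binding a hemimethylated CpG hairpin DNA probe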
Target sequence (Q96T88 whole entry, looked up, the tested form may be a part): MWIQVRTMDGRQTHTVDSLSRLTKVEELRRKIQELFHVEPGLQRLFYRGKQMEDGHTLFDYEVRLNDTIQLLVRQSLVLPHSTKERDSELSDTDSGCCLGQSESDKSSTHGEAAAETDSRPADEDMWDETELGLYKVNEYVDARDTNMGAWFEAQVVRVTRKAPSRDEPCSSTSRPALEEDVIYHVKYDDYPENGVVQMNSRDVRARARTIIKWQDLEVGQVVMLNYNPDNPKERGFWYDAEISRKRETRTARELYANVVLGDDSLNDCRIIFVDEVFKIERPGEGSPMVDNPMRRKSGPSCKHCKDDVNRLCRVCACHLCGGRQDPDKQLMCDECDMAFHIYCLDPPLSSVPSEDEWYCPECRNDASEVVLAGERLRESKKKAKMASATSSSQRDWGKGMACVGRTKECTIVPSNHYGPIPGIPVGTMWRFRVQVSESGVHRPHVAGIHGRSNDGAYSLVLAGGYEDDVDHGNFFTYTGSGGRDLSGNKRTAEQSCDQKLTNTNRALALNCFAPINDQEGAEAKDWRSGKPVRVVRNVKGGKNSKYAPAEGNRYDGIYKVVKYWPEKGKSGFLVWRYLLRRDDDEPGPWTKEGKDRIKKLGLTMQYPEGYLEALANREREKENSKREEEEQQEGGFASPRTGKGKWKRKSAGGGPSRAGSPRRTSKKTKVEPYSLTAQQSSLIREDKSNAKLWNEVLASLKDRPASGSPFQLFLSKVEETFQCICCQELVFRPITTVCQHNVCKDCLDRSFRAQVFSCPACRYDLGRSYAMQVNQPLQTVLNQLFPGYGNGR
TDP2 inh – TDP2 (human) inhibition, absorbance primary screen; O95551; recombinant TDP2, T5PNP hydrolysis, p-nitrophenol absorbance 415 nm; inhibition, % at 12.8 µM; 0.34% of 370,000 active;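 active = inhibition above the mean of all tested compounds plus 3 SD, set per campaign, cut at about 25% in these data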
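Incubation: 2 h at 37 °C; Test system: recombinant human TDP2; Quantity: enzyme 120 nM; Read-out basis: percent inhibition; Medium: 50 mM Tris-HCl pH 7.5 with Mg2+, KCl, DTT, BSA; Repeats: single replicate; Compound: 12.8 µM single point, 1% DMSO; Signal: epi absorbance; Reagent: 5 mM T5PNP chromogenic substrate; Benchmarks: no-enzyme high, DMSO-plus-enzyme low.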
LEDGF integ inh – blocks HIV-1 LEDGF/p75-dependent DNA integration; TR-FRET IN-LEDGF/p75 DNA integration, Eu/Cy5; inhibition, % at 3.7 µM; 0.64% of 370,000 active; AID 743269;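 active = inhibition above the screen-wide mean plus 3 SD, cut at about 13% in these data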;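 also: signal is the Cy5 over europium emission ratio at 671 and 618 nm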
MBD2 inh – blocks human MBD2 binding to methylated DNA | TR-FRET, MBD2 binding to methylated oligonucleotide | 0.31% of 370,000 active | AID 686964 | Q9UBB5 | inhibition, % at 4.4 µM; in the data active = inhibition above about 13%
Rin1 Abl inh – inhibitors of human Rin1-Abl protein interaction; P00519+Q13671; TR-FRET Rin1/Abl binding, biochemical; inhibition, % at 7.35 µM; 0.4% of 360,000 active; in the data active = inhibition above about 5%, passing the limit was not always enough
Rin1-Abl confirm – Rin1-Abl interaction inhibition confirmation; shares compounds with Rin1 Abl inh; inhibition, % at 7.35 µM; TR-FRET Rin1-Abl binding, purified proteins; 49% of 1,300 active
GFP quench-1 – counter-screen for Rin1-Abl inhibitors: GFP fluorescence quenchers. inhibition, % at 6.75 µM. 8.5% of 1,300 active. inhibitors/quenchers counterscreen. AID 602125. shares compounds with Rin1 Abl inh;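 also: ABL1-eGFP fusion protein alone without its partner RIN1-SBP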
GFP quench dose – GFP fluorescence interference dose response; shares compounds with Rin1 Abl inh; GFP fluorescence interference/quenching counterscreen; IC50, µM; 230 tested, under 10 active; call rule not given here;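 also: ABL1-eGFP fusion protein alone without its RIN1 binding partner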
GFP quench-2 – quenches GFP fluorescence in Rin1-Abl counterscreen | shares compounds with Rin1 Abl inh | IC50, µM | AID 602397 | GFP fluorescence quenching counterscreen, biochemical | 25 tested, under 10 active; call rule not given here
Each line names hits and unclear results; the compound was inactive in the other large screens (follow-up assays come after a bar, where shown). Rule as the data show it, unless noted: active = inhibition above about 6.5%; inactive = the rest.

COc1cc(NC(C)=O)c2ncccc2c1NC(C)=O	none
CCn1c(=O)n(CC(=O)N2CCC(C)CC2)c(=O)c2ccccc21	none (no result: Rin1 Abl inh)
CCc1cccc(NC(=O)CCCN2C(=O)NC(C)(C)C2=O)c1	none
COc1ccccc1N1CCN(Cc2cc(Br)c(O)c3ncccc23)CC1	Rin1 Abl inh 9.7 | Rin1-Abl confirm inactive | GFP quench-1 inactive
Oc1c(CN2CCCCC2)ccc2cccnc12	Rin1 Abl inh 34 | Rin1-Abl confirm inactive | GFP quench-1 inactive
O=C(Nc1c(C(=O)N2CCCC2)cnn1-c1ccccc1)c1cccc(F)c1	none
COc1ccc2cnn(CCOc3ccccc3)c(=O)c2c1OC	Rin1 Abl inh 14 | Rin1-Abl confirm inactive | GFP quench-1 inactive
COC(=O)C1C(=O)C=C(Nc2ccc(F)cc2F)CC1c1ccc(OC)cc1 (configuration not stated)	none
O=C(Cc1c(F)cccc1Cl)NNC(=O)Nc1ccc2c(c1)OCO2	Rin1 Abl inh 14 | Rin1-Abl confirm inactive | GFP quench-1 inactive
c1ccc(CNc2nc(NCCc3ccncc3)c3sccc3n2)cc1	Rin1 Abl inh 20 | Rin1-Abl confirm 10 | GFP quench-1 inactive
COC(=O)C[C@@H]1CC[C@H]2[C@H](COc3ccc(NC(=O)Nc4cccc(C#N)c4)cc3C(=O)N2C)O1	none (no result: Rin1 Abl inh)
COc1cc(Cl)ccc1OCc1cc(C(=O)N2CCCCC2c2cccnc2)no1 (configuration not stated)	Rin1 Abl inh 10 | Rin1-Abl confirm inactive | GFP quench-1 inactive
Cc1ccc(N=C2NC(=O)C(CC(=O)NCc3ccccc3)S2)cc1C (configuration not stated)	Rin1 Abl inh 8.9 | Rin1-Abl confirm inactive | GFP quench-1 inactive
OCC1OC(Nc2ccccc2C=NO)C(O)C1O (configuration not stated)	none
O=C(CSc1nnc(COc2ccccc2)n1-c1ccc(Cl)cc1)Nc1ccc2c(c1)OCCO2	none (no result: Rin1 Abl inh)
C[C@H](CO)N1C[C@H](C)[C@@H](CN(C)Cc2ccc(-c3ccccc3)cc2)Oc2c(NS(=O)(=O)c3ccc(F)cc3)cccc2C1=O	Rin1 Abl inh 9.1 | Rin1-Abl confirm 9.2 | GFP quench-1 inactive
COc1ccc(CNC(=O)CCSCc2cccc(Cl)c2)c(OC)c1	Rin1 Abl inh 5.2 | Rin1-Abl confirm inactive | GFP quench-1 inactive
NS(=O)(=O)c1ccc(N=Nc2c[nH]c(=O)c(O)c2)cc1	Rin1 Abl inh 18 | Rin1-Abl confirm 14 | GFP quench-1 24
Cc1ccc(C(C(=O)NCC2CCCO2)N(C(=O)c2snc(C(N)=O)c2N)c2ccc3c(c2)OCCO3)cc1 (configuration not stated)	Rin1 Abl inh 13 | Rin1-Abl confirm 14 | GFP quench-1 inactive
CC(=O)C[C@H](O)CC(=O)[C@H]1OC(=O)[C@H](C)C/C=C\Cc2ccccc21	none
COc1cccc(CC2(CO)CCCN(Cc3ccccc3Cl)C2)c1 (configuration not stated)	none
Cc1ccc2cc(NC(=O)CC(CC(=O)O)c3ccccc3)ccc2n1 (configuration not stated)	Rin1 Abl inh 8.6 | Rin1-Abl confirm inactive | GFP quench-1 inactive
COc1cc(CN2CCCCCC2)cc(OC)c1	none
Cc1nn(CC(=O)Nc2ccc(C(=O)N3CCCC3)cc2)c(=O)c2ccccc12	Rin1 Abl inh 9.9 | Rin1-Abl confirm 7.4 | GFP quench-1 inactive
CC[C@H](CCC(=O)N(c1ccccc1)c1ccccc1)C1CC1	none (no result: Rin1 Abl inh)
CCCNC(=O)N1CC[C@H]2[C@@H]1c1cc(-c3ccc(F)cc3)ccc1N(C)[C@H]2CO	none (no result: Rin1 Abl inh)
CC1CCCCN1C(=O)Cc1ccc(Cl)cc1 (configuration not stated)	none
CCC1C(=O)NCCN1C(=O)c1ccc(OC)c(OC2CCN(C(C)=O)CC2)c1 (configuration not stated)	Rin1 Abl inh 8.4 | Rin1-Abl confirm inactive | GFP quench-1 inactive
Cc1ccc(Cl)cc1S(=O)(=O)N1CCC(C(=O)NC2CCN(Cc3ccccc3)CC2)CC1	Rin1 Abl inh 15 | Rin1-Abl confirm inactive | GFP quench-1 inactive
COc1cccc(CSc2nnc(CSc3nc4nc(C)cc(C)n4n3)s2)c1	Rin1 Abl inh 28 | Rin1-Abl confirm 39 | GFP quench-1 inactive | GFP quench dose inactive | GFP quench-2 inactive
CCOC(=O)c1c(C)n(C(=O)c2ccco2)c(=O)n1C(=O)c1ccco1	Rin1 Abl inh 36 | Rin1-Abl confirm 35 | GFP quench-1 inactive | GFP quench dose inactive
COc1ccc(CC(=O)N/N=C(\C)CC(=O)Nc2ccc(N(C)C)cc2)cc1	none
C/C(=N\NC(=O)C1CCCN(S(=O)(=O)c2ccccc2)C1)c1ccncc1 (configuration not stated)	none
CC(C)CN1C(=O)[C@@]2(CC(=O)N(C)C2c2ccccc2)c2cc(-n3cc(C(C)(C)O)nn3)ccc21 (some centres not stated)	none (no result: Rin1 Abl inh)
CC(=O)c1ccccc1C(=O)N1CCCC(CCC(=O)N2CCN(c3ccccn3)CC2)C1 (configuration not stated)	Rin1 Abl inh 7.9 | Rin1-Abl confirm inactive | GFP quench-1 inactive
Cc1[nH][nH]c(=O)c1C(c1c(C)[nH][nH]c1=O)c1cn(Cc2ccc(F)cc2)c2ccccc12	none (no result: UHRF1 MBD2 ctr, TDP2 inh, LEDGF integ inh, MBD2 inh)
Cc1ccccc1NC(=O)O[C@H]1CC[C@@]23CCCN2C(=O)CCC[C@H]3[C@H]1C	none (no result: Rin1 Abl inh)
C#CCOCCOCCOCCNc1nc(N2CCN(C(=O)CCCCCCCCCCNC(=O)[C@H]([C@@H](C)CC)n3cc(CCCCCN)nn3)CC2)nc(N2CCN(C(=O)CCCCCCCCCCNC(=O)[C@@H]([C@H](C)O)n3cc(C)nn3)CC2)n1	none (no result: UHRF1 MBD2 ctr, TDP2 inh, LEDGF integ inh, MBD2 inh)
Cc1ccc(NC(=O)CN(C)C(=O)CSc2nc3ccccc3c(=O)n2CCO)cc1	Rin1 Abl inh 11 | Rin1-Abl confirm 9.0 | GFP quench-1 inactive
Cc1nc(-c2ccc(C(=O)N3CCCC3)cc2)cs1	Rin1 Abl inh 6.2 | Rin1-Abl confirm inactive | GFP quench-1 inactive
CCCOc1ccc(/C=C/C(=O)N2CCN(C(=O)c3ccco3)CC2)cc1OC	Rin1 Abl inh 15 | Rin1-Abl confirm 17 | GFP quench-1 inactive | GFP quench dose inactive
CC(=O)Nc1cccc(C(=O)Nc2cccc3ncccc23)c1	none
Cc1c(F)cccc1NS(=O)(=O)c1ccc2c(c1)n(C)c(=O)c(=O)n2C	none
COc1ccc(C(C(=O)NCc2ccccc2)N(C(=O)c2snc(C(N)=O)c2N)c2ccccc2OC)cc1 (configuration not stated)	Rin1 Abl inh 12 | Rin1-Abl confirm 14 | GFP quench-1 inactive
O=C(Nc1sc2c(c1-c1nc3ccccc3s1)CCNC2)C(F)F	none (no result: Rin1 Abl inh)
COc1ccccc1-c1csc(-n2ncc(C#N)c2N)n1	none

Screens (PubChem BioAssay)
